Source: ChEMBL document CHEMBL2311385, “Enhancing macrocyclic diterpenes as multidrug-resistance reversers: structure-activity studies on jolkinol D derivatives” (J Med Chem, 2013)

Columns and labels:
[1] = target: T1, ATP-dependent translocase ABCB1 (Homo sapiens, UniProt P08183); test: Inhibition of human Pgp-mediated rhodamine 123 efflux expressed in mouse L5178Y cells assessed as fluorescence activity ratio at 20 uM after 10 mins by flow cytometric analysis; format: cell-based
How it was run: (§1)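 PAR and MDR L5178Y cells at 2 × 10^6 cells/mL in serum-free McCoy's 5A, compound at 2 or 20 μM. Verapamil 22 μM as positive control, DMSO 2% as solvent control. After 10 min at room temperature, rhodamine-123 added (5.2 μM final) for 20 min at 37 °C. Cells washed twice, resuspended in PBS, and mean FL-1 of 20 000 cells read by flow cytometry. FAR = (MDR treated/untreated)/(PAR treated/untreated).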

[2] = target: T1, ATP-dependent translocase ABCB1; test: Inhibition of human Pgp-mediated rhodamine 123 efflux expressed in mouse L5178Y cells assessed as fluorescence activity ratio at 2 uM after 10 mins by flow cytometric analysis; format: cell-based; how it was run: as §1
[3] = tested on: L5178Y; test: Cytotoxicity against chemosensitive mouse L5178Y cells after 72 hrs by MTT assay; format: cell-based
How it was run: (§2)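 L5178Y parental and human MDR1-transfected mouse T-cell lymphoma cells grown in McCoy's 5A with 10% heat-inactivated horse serum at 37 °C, 5% CO2. Cells seeded at 1 × 10^5/mL and given 2-fold serial dilutions in duplicate wells for 72 h. MTT added for 4 h, then SDS overnight, OD 550 nm (ref 630). IC50 from curve fitting over three independent experiments. Selectivity index = IC50(PAR)/IC50(MDR).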

[4] = tested on: P-glycoprotein 1 / MDR1 (Homo sapiens); test: Selectivity index, ratio of IC50 for chemosensitive mouse L5178Y cells to IC50 for chemoresistant mouse L5178Y cells expressing human MDR1 gene
[5] = tested on: L5178Y; test: Cytotoxicity against chemoresistant mouse L5178Y cells expressing human MDR1 gene after 72 hrs by MTT assay; format: ADME, cell-based; how it was run: as §2
[6] = target: T1, ATP-dependent translocase ABCB1; test: Inhibition of human Pgp expressed in mouse L5178Y cells assessed as potentiation of doxorubicin-induced cytotoxicity after 48 hrs by MTT assay; format: cell-based
How it was run: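 Checkerboard combination with doxorubicin (14.7–0.1 μM) across one axis and 2-fold dilutions of modifier on the other, at a fixed drug ratio. MDR L5178Y cells seeded at 2 × 10^5 cells/mL and incubated 48 h, growth read by MTT. Combination index from the Chou–Talalay median-effect equation at 50% inhibition, using the best combination ratio. CI <1 synergy, =1 additivity, >1 antagonism.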

[7] = tested on: L5178Y; test: Toxicity against chemoresistant mouse L5178Y cells expressing human MDR1 gene at >40 uM after 10 mins by flow cytometric analysis; format: cell-based
How it was run: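 Toxicity during the rhodamine-123 accumulation assay, tested at 2, 20, 40 and 80 μM, was judged from shifts in flow-cytometric forward scatter and side scatter.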

[8] = target: P-gp (ABCB1) (Homo sapiens, UniProt P08183); test: Inhibition of human Pgp expressed in mouse L5178Y cells assessed as reversal of chemoresistance at 20 uM after 10 mins by flow cytometric analysis; format: cell-based
How it was run: (§3)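 MDR L5178Y cells preincubated 10 min with compound, then loaded with rhodamine-123 (5.2 μM final) for 20 min at 37 °C and read by flow cytometry. The percentage of cells reverted to a chemosensitive phenotype was obtained by Overton cumulative histogram subtraction, channel by channel.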

[9] = target: T1, ATP-dependent translocase ABCB1; test: Inhibition of human Pgp-mediated rhodamine 123 efflux expressed in mouse L5178Y cells assessed as reversal of chemoresistance after 10 mins by flow cytometric analysis; format: cell-based; how it was run: as §3

T1 sequence (P08183 whole entry): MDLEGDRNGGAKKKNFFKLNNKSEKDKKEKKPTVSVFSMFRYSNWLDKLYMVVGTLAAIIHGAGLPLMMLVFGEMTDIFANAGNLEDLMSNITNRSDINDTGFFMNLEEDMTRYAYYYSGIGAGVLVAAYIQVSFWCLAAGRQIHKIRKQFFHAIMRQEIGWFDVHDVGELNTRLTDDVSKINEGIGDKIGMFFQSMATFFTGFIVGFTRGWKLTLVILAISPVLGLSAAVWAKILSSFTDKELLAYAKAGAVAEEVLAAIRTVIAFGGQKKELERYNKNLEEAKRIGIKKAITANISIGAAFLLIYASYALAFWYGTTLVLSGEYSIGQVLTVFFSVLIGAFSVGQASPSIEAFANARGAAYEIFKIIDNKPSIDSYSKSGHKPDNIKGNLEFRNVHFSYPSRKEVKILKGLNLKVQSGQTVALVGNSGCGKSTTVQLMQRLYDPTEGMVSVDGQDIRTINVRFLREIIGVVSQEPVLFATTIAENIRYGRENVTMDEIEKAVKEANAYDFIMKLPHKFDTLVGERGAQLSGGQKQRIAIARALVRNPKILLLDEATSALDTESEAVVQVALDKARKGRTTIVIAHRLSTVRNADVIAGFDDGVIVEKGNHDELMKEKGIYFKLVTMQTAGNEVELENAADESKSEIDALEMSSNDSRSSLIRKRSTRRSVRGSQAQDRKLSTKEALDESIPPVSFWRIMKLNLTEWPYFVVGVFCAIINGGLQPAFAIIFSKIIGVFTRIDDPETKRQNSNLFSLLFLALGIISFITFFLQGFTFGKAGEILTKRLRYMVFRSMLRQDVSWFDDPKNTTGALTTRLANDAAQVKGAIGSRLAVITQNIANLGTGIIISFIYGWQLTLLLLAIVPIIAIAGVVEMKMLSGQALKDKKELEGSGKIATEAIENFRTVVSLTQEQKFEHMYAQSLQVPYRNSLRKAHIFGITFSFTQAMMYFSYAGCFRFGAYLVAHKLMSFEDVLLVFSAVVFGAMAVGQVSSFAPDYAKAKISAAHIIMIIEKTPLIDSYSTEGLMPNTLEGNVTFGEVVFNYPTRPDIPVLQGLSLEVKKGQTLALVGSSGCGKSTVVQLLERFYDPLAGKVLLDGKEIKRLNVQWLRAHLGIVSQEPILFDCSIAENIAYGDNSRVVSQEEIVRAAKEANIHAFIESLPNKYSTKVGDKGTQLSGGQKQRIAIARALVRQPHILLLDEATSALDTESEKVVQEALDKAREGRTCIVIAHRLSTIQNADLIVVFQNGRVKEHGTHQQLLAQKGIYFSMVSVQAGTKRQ
Chain of P-gp (ABCB1) (P08183 whole entry): as above

Row | SMILES | Ratio [1] | Ratio [2] | inhibition at 10 min, 20 µM [8] [%] | inhibition (INH) [9] | IC50 [3] [µM] | selectivity ratio [4] | IC50 [5] [µM] | CI [6] | Activity [7]
1 | CC(=O)O[C@H]1[C@@H](C)C[C@]2(OC(C)=O)C(=O)/C(C)=C/[C@@H]3[C@H](CC/C(C)=C/[C@@H]12)C3(C)C [JOLKINOATE A] | 33.76 | 1.16 | – | – | 38.2 | 0.6 | 60.4 | 0.18 | –
2 | CCC(=O)O[C@H]1[C@@H](C)C[C@]2(OC(C)=O)C(=O)/C(C)=C/[C@@H]3[C@H](CC/C(C)=C/[C@@H]12)C3(C)C [JOLKINOATE B] | 30.64 | 2.95 | – | – | 18.3 | 0.8 | 22.2 | 0.34 | Toxic
3 | CCC(CC)C(=O)O[C@H]1[C@@H](C)C[C@]2(OC(C)=O)C(=O)/C(C)=C/[C@@H]3[C@H](CC/C(C)=C/[C@@H]12)C3(C)C [JOLKINOATE F] | 77.25 | 4.99 | – | – | 14.3 | 1 | 14.7 | 0.25 | Toxic
4 | CC(=O)O[C@]12C[C@H](C)[C@H](OC(=O)c3ccccc3)[C@@H]1/C=C(\C)CC[C@H]1[C@@H](/C=C(\C)C2=O)C1(C)C [JOLKINOATE I] | 84.22 | 24.15 | 70.2 | Dose-dependent effect | 34.7 | 1 | 33.1 | 0.35 | –
5 | CC(=O)O[C@]12C[C@H](C)[C@H](OC(=O)c3cccc(C(F)(F)F)c3)[C@@H]1/C=C(\C)CC[C@H]1[C@@H](/C=C(\C)C2=O)C1(C)C [JOLKINOATE L] | 28.66 | 9.32 | – | – | 44 | 0.8 | 52.6 | 0.27 | –
6 | CC(=O)O[C@]12C[C@H](C)[C@H](OS(=O)(=O)c3ccccc3)[C@@H]1/C=C(\C)CC[C@H]1[C@@H](/C=C(\C)C2=O)C1(C)C [JOLKINOATE M] | 52.77 | 16.06 | – | Dose-dependent effect | 12.1 | 0.8 | 15 | 0.21 | –
7 | C/C1=C\[C@H]2[C@@H](O)[C@@H](C)C[C@]2(O)C(=O)/C(C)=C/[C@@H]2[C@H](CC1)C2(C)C [JOLKINODIOL] | 3.38 | 0.84 | – | – | 36.4 | 0.7 | 48.9 | 0.65 | –

Second part, led by results:

Row | Ratio [1] | Ratio [2] | inhibition at 10 min, 20 µM [8] [%] | inhibition (INH) [9] | SMILES | IC50 [3] [µM] | selectivity ratio [4] | IC50 [5] [µM] | CI [6] | Activity [7]
8 | 107.89 | 5.15 | – | – | CCCC(=O)O[C@H]1[C@@H](C)C[C@]2(OC(C)=O)C(=O)/C(C)=C/[C@@H]3[C@H](CC/C(C)=C/[C@@H]12)C3(C)C [JOLKINOATE C] | 24 | 0.9 | 26.8 | 0.39 | Toxic
9 | 25.69 | 1.74 | – | – | CCCCCCCCCCCC(=O)O[C@H]1[C@@H](C)C[C@]2(OC(C)=O)C(=O)/C(C)=C/[C@@H]3[C@H](CC/C(C)=C/[C@@H]12)C3(C)C [JOLKINOATE D] | 38.7 | 0.6 | 60.3 | 2.02 | –
10 | 12.13 | 7.14 | – | – | CCCC(C)C(=O)O[C@H]1[C@@H](C)C[C@]2(OC(C)=O)C(=O)/C(C)=C/[C@@H]3[C@H](CC/C(C)=C/[C@@H]12)C3(C)C (stereo not given in full) [JOLKINOATE E] | 17.2 | 0.9 | 18.8 | 0.23 | Toxic
11 | 52.66 | 10.55 | – | – | CCCCC(CC)C(=O)O[C@H]1[C@@H](C)C[C@]2(OC(C)=O)C(=O)/C(C)=C/[C@@H]3[C@H](CC/C(C)=C/[C@@H]12)C3(C)C (stereo not given in full) [JOLKINOATE G] | 20.6 | 0.4 | 48.9 | 0.31 | Toxic
12 | 56.88 | 21.11 | – | Dose-dependent effect | CC(=O)O[C@]12C[C@H](C)[C@H](OC(=O)c3ccc(C)cc3)[C@@H]1/C=C(\C)CC[C@H]1[C@@H](/C=C(\C)C2=O)C1(C)C [JOLKINOATE J] | 41.2 | 0.9 | 45.1 | 0.26 | –
13 | 109.17 | 28.09 | 95 | Dose-dependent effect | COc1ccc(C(=O)O[C@H]2[C@@H](C)C[C@]3(OC(C)=O)C(=O)/C(C)=C/[C@@H]4[C@H](CC/C(C)=C/[C@@H]23)C4(C)C)cc1 [JOLKINOATE K] | 21.7 | 0.7 | 32.7 | 0.3 | –
14 | 0.92 | 0.79 | – | – | CC(=O)O[C@]12C[C@H](C)[C@H](O)[C@@H]1/C=C(\C)CC[C@H]1[C@@H](/C=C(\C)C2=O)C1(C)C [JOLKINOL D] | 89.9 | 0.9 | 99.7 | 0.26 | –
